These results are taken from ChEMBL document CHEMBL1275349 (J Med Chem, 2010).

The source made the active and inactive calls. No cut-off for these calls is given here.

For experiment [1], the system named is Strongylocentrotus purpuratus. The experiment can be described thus: Agonist activity at NAADP receptor in sea urchin egg homogenate assessed as desensitization of NAADP-induced Ca2+ release at => 1 nM treated for 9 mins before NAADP challenge by Fluo-3 staining based fluorimetric assay. The experiment is classed as functional, tissue-based. The procedure, abridged:
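Strongylocentrotus purpuratus egg homogenate (1.25% v/v) diluted in intracellular medium: 250 mM potassium gluconate pH 7.2, 0.5 mM ATP, 4 mM […], creatinine kinase, 3 μM Fluo-3; 17 °C. Ca2+ release read as fluorescence (ex 490/em 535 nm); EC50 from plateau maximum vs concentration, mean of ≥3 determinations. For desensitization, 9 min pretreatment, then 1 μM NAADP challenge; mean±SEM, n = 3.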

Experiment [2] is described as follows: Displacement of [32P]NAADP from NAADP receptor in sea urchin microsomes after 90 mins by liquid scintillation counting. The arrangement: species or system Strongylocentrotus purpuratus, Microsome. The procedure, abridged: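 Competition binding in sea urchin egg homogenate: 0.2 nM [32P]NAADP plus seven competitor concentrations, incubated together 90 min at 4 °C, in triplicate. Filtered, washed, filter-bound radioactivity counted by liquid scintillation.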

For experiment [3], the system named is Strongylocentrotus purpuratus. Kind of experiment: Agonist activity at NAADP receptor in sea urchin egg homogenate assessed as fold increase in EC50 for induction of Ca2+ release relative to NAADP. The experiment is classed as functional, tissue-based.
In experiment [4] the test system is Strongylocentrotus purpuratus. The experiment can be described thus: Binding affinity to NAADP receptor in sea urchin microsomes assessed as fold increase in IC50 for displacement of [32P]NAADP from receptor relative to NAADP. The settings on record: Microsome. The procedure, abridged: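 Competition binding in sea urchin egg homogenate: 0.2 nM [32P]NAADP plus seven competitor concentrations, incubated together 90 min at 4 °C, in triplicate. Filtered, washed, filter-bound radioactivity counted by liquid scintillation. IC50 from fitted curves over ≥3 experiments; fold value is relative to NAADP IC50.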

Experiment [5] deals with Strongylocentrotus purpuratus. Kind of experiment: Agonist activity at NAADP receptor in sea urchin egg homogenate assessed as induction of Ca2+ release at 2 nM by Fluo-3 staining based fluorimetric assay. The class given is functional, tissue-based.
A short description of experiment [6]: (§1) Agonist activity at NAADP receptor in sea urchin egg homogenate assessed as induction of Ca2+ release by Fluo-3 staining based fluorimetric assay. The experiment is classed as functional, Strongylocentrotus purpuratus.
The test system of experiment [7] is Strongylocentrotus purpuratus. Described as §1. The experiment is classed as functional.

`Nc1cc(C(=O)[O-])c[n+]([C@H]2O[C@@H](COP(=O)(O)OP(=O)(O)OC[C@H]3O[C@@H](n4cnc5c(N)ncnc54)[C@H](OP(=O)(O)O)[C@@H]3O)[C@H](O)[C@@H]2O)c1`: the outcome in experiment [1] and in experiment [5] was Active. Moreover, in experiment [2], the IC50 amounted to 0.0017 µM. The figures for the fold change (FC) in experiment [3] and in experiment [4] were 1.5 and 1.1, respectively. Moreover, the 50% effective concentration (EC50) in experiment [6] is 0.0274 µM. In addition, in experiment [7], the Activity entry is “Dose-dependent effect”.
On to `CCCCc1cc[n+]([C@H]2O[C@@H](COP(=O)(O)OP(=O)(O)OC[C@H]3O[C@@H](n4cnc5c(N)ncnc54)[C@H](OP(=O)(O)O)[C@@H]3O)[C@H](O)[C@@H]2O)cc1C(=O)[O-]`, for which the outcome in experiment [1] was Active. Besides, in experiment [2], the IC50 was 0.465 µM. In addition, the fold change (FC) in experiment [3] is more than 50000; in experiment [4], 303. The EC50 in experiment [6] was more than 1000 µM.
Taken in the same sequence, the figures for `Nc1ncnc2c1ncn2[C@@H]1O[C@H](COP(=O)(O)OP(=O)(O)OC[C@@H]2O[C@H]([n+]3ccc(-c4ccccc4)c(C(=O)[O-])c3)[C@@H](O)[C@H]2O)[C@@H](O)[C@H]1OP(=O)(O)O` were “Active”, 0.859 µM, more than 50000, 540 and more than 1000 µM.
Take `[N-]=[N+]=Nc1cc(C(=O)[O-])c[n+]([C@H]2O[C@@H](COP(=O)(O)OP(=O)(O)OC[C@H]3O[C@@H](n4cnc5c(N)ncnc54)[C@H](OP(=O)(O)O)[C@@H]3O)[C@H](O)[C@@H]2O)c1`: in experiment [1], the outcome was Active. In experiment [2], the IC50 amounted to 0.018 µM. Further, the fold change (FC) in experiment [3] is 90; in experiment [4], 11. The EC50 in experiment [6] is 1.69 µM.
Taken in the same sequence, the figures for `Nc1cc[n+]([C@H]2O[C@@H](COP(=O)(O)OP(=O)(O)OC[C@H]3O[C@@H](n4cnc5c(N)ncnc54)[C@H](OP(=O)(O)O)[C@@H]3O)[C@H](O)[C@@H]2O)cc1C(=O)[O-]` were “Active”, 0.141 µM, 235, 88 and 4.41 µM.
With `Cc1cc[n+]([C@H]2O[C@@H](COP(=O)(O)OP(=O)(O)OC[C@H]3O[C@@H](n4cnc5c(N)ncnc54)[C@H](OP(=O)(O)O)[C@@H]3O)[C@H](O)[C@@H]2O)cc1C(=O)[O-]`, the outcome in experiment [1] was Active. The IC50 in experiment [2] was 0.149 µM. The fold change (FC) in experiment [3] turned out to be 2200; in experiment [4] it was 93. Further, the EC50 in experiment [6] was 42.2 µM. Moreover, the Activity entry in experiment [7] is “Dose-dependent effect”.
Turning to `Nc1ncnc2c1ncn2[C@@H]1O[C@H](COP(=O)(O)OP(=O)(O)OC[C@@H]2O[C@H]([n+]3cc(C(=O)[O-])cc(C(=O)O)c3)[C@@H](O)[C@H]2O)[C@@H](O)[C@H]1OP(=O)(O)O`, in experiment [1], the outcome was Active. For the same compound, the IC50 in experiment [2] is more than 100 µM. In addition, the fold change (FC) in experiment [3] was more than 50000; in experiment [4] it was more than 60000. Moreover, the 50% effective concentration (EC50) in experiment [6] is more than 1000 µM.
In the same order, the values of `CCc1cc(C(=O)[O-])c[n+]([C@H]2O[C@@H](COP(=O)(O)OP(=O)(O)OC[C@H]3O[C@@H](n4cnc5c(N)ncnc54)[C@H](OP(=O)(O)O)[C@@H]3O)[C@H](O)[C@@H]2O)c1` are “Active”, 0.037 µM, 18, 23 and 0.352 µM.
Turning to `Nc1ncnc2c1ncn2[C@@H]1O[C@H](COP(=O)(O)OP(=O)(O)OC[C@@H]2O[C@H]([n+]3cccc(C(=O)[O-])c3)[C@@H](O)[C@H]2O)[C@@H](O)[C@H]1OP(=O)(O)O`, the Activity entry in experiment [7] is “Dose-dependent effect”.
For `Cc1cc(C(=O)[O-])c[n+]([C@H]2O[C@@H](COP(=O)(O)OP(=O)(O)OC[C@H]3O[C@@H](n4cnc5c(N)ncnc54)[C@H](OP(=O)(O)O)[C@@H]3O)[C@H](O)[C@@H]2O)c1`, the outcome in experiment [1] and in experiment [5] was Active. Further, the concentration for half-maximal inhibition (IC50) in experiment [2] stood at 0.0019 µM. The figures for the fold change (FC) in experiment [3] and in experiment [4] were 2.3 and 1.2, respectively. The EC50 in experiment [6] came to 0.043 µM. The Activity result in experiment [7] was “Dose-dependent effect”.
